IEC-6 cytotox: counter-screen for KLF5 inhibitors: cytotoxicity in IEC-6 cells. IEC-6 cytotoxicity, luminescence viability. inhibition, % at 5 µM. 290,000 tested, 0.78% active; in the data active = inhibition above about 22%;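 also: 0% = plate median of test compound wells and 100% = cytotoxic reference compound wells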
Ba/F3 V617F tox: loss of viability in JAK2V617F-driven Ba/F3 cells. Ba/F3 EpoR-JAK2V617F viability, ATP luminescence. inhibition, % at 5.6 µM. 220,000 tested, 1.1% active. AID 1446;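 active = inhibition above the campaign mean plus 3 SD over all tested compounds, cut at about 24% in these data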;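 also: cytokine-independent growth of Ba/F3 cells driven by EpoR plus mutant JAK2; 0% = DMSO-treated cells and 100% = JAK inhibitor I control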
b-catenin transl: beta-catenin nuclear translocation modulation; 190,000 tested, 0.3% active; nuclear translocation activity, % at 5 µM; HeLa beta-catenin nuclear translocation, immunofluorescence imaging;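 active = nuclear translocation activity above 50% at 5 µM, with a well cell count of 50 or more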;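 also: per-cell ratio of nuclear to cytoplasmic median beta-catenin stain intensity; plate controls were DMSO negative control for no effect and GSK-3 inhibitor IX positive control for full effect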
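System: Human HeLa cells, endogenous beta-catenin | Compound dosing: 5 µM primary, 0.02–20 µM confirmation | Timing: 24 h compound exposure at 37°C, 5% CO2 | Measured by: Fluorescence imaging of beta-catenin antibody stain plus DAPI | Read-out basis: % activation of per-cell nuclear versus cytoplasmic median beta-catenin signal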
MT stabilize HCS: microtubule stabilizers in HeLa cells. HeLa tubulin immunostaining HCS, 24 h; share of cells brighter than vehicle mean+2SD. % tubulin-high responders, % at 10 µM. 200,000 tested, 0.83% active. AID 2205;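 active = plate Z-score above 3 for both tubulin-high and condensed-nucleus cell shares, with cell loss under 80%, at 10 µM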;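 also: anti alpha tubulin signal scored within the nucleus-defined area of each cell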
APP transl inh: APP translation inhibition; SH-SY5Y APP 5'UTR-luciferase reporter, luminescence; AID 1285; 190,000 tested, 0.82% active; inhibition, % at 2 µM;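 active = inhibition above a set limit, derived from the sample mean plus 3 SD, cut at about 45% in these data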
BaF3 parental: reduces parental Ba/F3 cell viability, JAK2V617F counter-screen; inhibition, % at 5.6 µM; CellTiter-Glo ATP luminescence; 220,000 tested, 1.1% active; AID 1486;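 active = inhibition above a per-campaign cutoff, the mean inhibition of all tested compounds plus 3 SD, cut at about 27% in these data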;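 also: 0% = DMSO wells and 100% = JAK Inhibitor I control wells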
Starred values were filed as active, the others as inactive; · = no result shown. Compounds with a hit are over-represented: about 2.2% of the library has one in this group of screens.

SMILES	IEC-6 cytotox	Ba/F3 V617F tox	b-catenin transl	MT stabilize HCS	APP transl inh	BaF3 parental
CCCCCCOC(=O)C[N+](C)(C)CCOC1CC2CCC1(C)C2(C)C (centres undefined)	-5	89*	-4	6	10	80*
O=C(/C=C/c1cccs1)NC(=S)NNC(=O)c1ccccc1O	-4	94*	-5	1	18	54*
O=[N+]([O-])c1ccc(Oc2c(F)c(F)nc(N3CCCC3)c2F)cc1	0	-1	1	2	83*	5
CCCC(=O)NC(c1cccs1)c1cc(Cl)c2cccnc2c1O (centres undefined)	-1	-2	-1	5	44	-2
CCOc1ccc(S(=O)(=O)N2CCN(S(=O)(=O)c3ccc(OCC)cc3)C(C)C2)cc1 (centres undefined)	-5	-3	-5	4	52*	1
O=C(c1ccc(CS(=O)c2ccc(F)cc2)o1)N1CCN(C2CCCCC2)CC1 (centres undefined)	6	·	·	·	·	·
O=C(O)CC1S/C(=N/N=C/C=C/c2ccccc2[N+](=O)[O-])NC1=O (centres undefined)	-3	-1	0	1	2	4
COc1cccc(Nc2nnc(SCc3cc([N+](=O)[O-])cc4c3OCOC4)s2)c1	2	3	-1	2	92*	4
Cc1ccc2c(c1)/C(=N/OS(=O)(=O)c1ccccc1)CCS2	2	1	·	3	1	3
CCN(Cc1ccncc1)C(=O)c1cc(COc2ccc(OC)cc2Cl)on1	4	·	·	·	·	·
O=C(Nc1ccc(NC(=O)c2ccccc2)nc1)c1ccncc1	-9	-4	-2	3	8	3
O=[N+]([O-])c1ccc(O)c(/C=N/Nc2nc3ccccc3[nH]2)c1	4	-1	1	9	81*	5
O=C(Nc1ccccc1C(=O)Nc1ccccc1C(=O)O)c1ccccc1	20	·	·	·	·	·
COCC(C)N1CCC(n2nccc2NC(=O)CCCc2ccccc2)CC1 (centres undefined)	5	·	·	·	·	·
Cc1cc(NC(=O)COC(=O)COc2cccc3c2OC(C)(C)C3)no1	-1	0	-6	3	11	5
COC(=O)C1=C(N)Oc2cc(N(C)C)ccc2C1c1ccccc1OC (centres undefined)	3	-4	1	27*	66*	5
CCCCCOC(=O)C1=C(C)NC(=O)NC1c1ccc2c(c1)OCO2 (centres undefined)	-3	·	·	·	·	·
COc1ccc(CCNC(=O)c2ccc3nc(N4CCCCC4)sc3c2)cc1OC	5	·	·	·	·	·
CCC[C@H](CN[C@@H](CNC)[C@H](C)O)NCCc1ccc(OC)cc1	-3	·	·	·	·	·
COc1nnc(-c2ccc(N3CCCCC3)c(N)c2)c2ccccc12	6	37*	·	2	-18	46*
O=C(OC(C(=O)NCc1ccc2c(c1)OCO2)c1ccncc1)c1ccc(Cl)nc1 (centres undefined)	6	4	-2	1	17	81*
COc1ccc(N2CCN(S(=O)(=O)c3cc(-c4cc(C)no4)ccc3C(C)C)CC2)cc1	4	·	·	·	·	·
CSc1nc(Oc2ccc3ccccc3c2)c2sccc2n1	1	-3	86*	41*	-13	-3
COC(=O)CSC1=C(C#N)C(c2sccc2C)CC(=O)N1 (centres undefined)	-3	-2	-1	1	-15	4
CCn1ncc(C2=NOC(C(=O)Nc3ccc(C)cc3)C2)c1C (centres undefined)	-4	-1	0	2	8	4
SMILES	IEC-6 cytotox	Ba/F3 V617F tox	b-catenin transl	MT stabilize HCS	APP transl inh	BaF3 parental
COc1cccc(CNC(=O)CSc2nnc3c(n2)[nH]c2ccc(C)cc23)c1	-3	·	·	·	·	·
O=C(Nc1ccc2c(c1)nc1n2CCN(C2CCCCC2)C1)NC1CCCCC1	1	7	-1	3	-8	30*
Cc1ccc(C(=O)OC(C)C(=O)c2cc(C)c(C)cc2C)o1 (centres undefined)	-5	·	·	·	·	·
O=C(CCN1C(=O)COc2ccccc21)N1CCN(c2ccccc2)CC1	-4	5	-1	3	15	5
Cc1ccc(C(=O)NNC(=O)CSc2nnc(C3CC3)n2C)cc1	0	·	·	·	·	·
Cc1cc(-n2c(C)cc(C(=O)CSc3nc(N)cc(=O)[nH]3)c2C)no1	1	3	6	·	·	8
COc1ccc(NS(=O)(=O)c2ccc(O)c(NC(=O)c3ccc(S(=O)(=O)N4CCCCCC4)cc3)c2)cc1	2	-1	1	1	-12	4
CC1=Nc2cc(C(=O)N3CCCC3)ccc2Sc2ccc(C)cc21	0	·	·	·	·	·
COc1ccc(C(=O)/C=C/C(=O)N(CC(=O)NC2CCCCC2)Cc2cccs2)c(O)c1	2	5	1	2	77*	4
Oc1ccccc1/C=N/Nc1nccnc1Cl	1	10	·	4	42	8
CN1CC(C(=O)O)Cc2c1ccc1ccccc21 (centres undefined)	1	-1	-2	·	·	1
CSc1nc2ccccc2n1Cc1c(Cl)cccc1Cl	-3	20	-6	3	-13	30*
CCOC(=O)/C(C#N)=N/Nc1c(C)n(C)n(-c2ccccc2)c1=O	-2	0	0	4	9	7
COc1ccccc1NC(=O)CC(=O)CSc1nnc(-c2ccc(C)cc2)n1-c1ccccc1	-3	-4	0	3	5	-1
O=C1CC(=O)N2N=C(c3ccc([N+](=O)[O-])cc3)SC2=N1	12	-2	1	4	1	2
CCC(CC)C(=O)Nc1nnc(S(=O)(=O)N2c3ccccc3CC2C)s1 (centres undefined)	1	·	·	·	·	·
Cc1cccc(-c2ncc(CN3CCCC(CO)(Cc4ccccc4C)C3)cn2)c1 (centres undefined)	-5	-3	0	3	4	2
O=C(O)CC1S/C(=N/N=C/c2ccc([N+](=O)[O-])cc2)N(c2ccc(O)cc2)C1=O (centres undefined)	-3	0	1	2	-4	80*
CCCn1c(NCc2ccccc2NS(=O)(=O)c2ccc(C)cc2)nc2ccccc21	4	-4	-3	21*	1	2
COc1ccc(C2CC(c3cccs3)=NN2S(C)(=O)=O)cc1 (centres undefined)	-1	-3	0	·	·	-2
Cc1nc(NC(=O)CCN2C(=O)C3CC=CCC3C2=O)sc1C (centres undefined)	-4	·	·	·	·	·
COc1ccc(Cn2c(=O)c3[nH]cnc3n(-c3ccccc3C)c2=O)cc1	7	0	73*	·	·	0
CCCCC1(Cc2cccc([N+](=O)[O-])c2)C(=O)N(c2ccccc2)N(c2ccccc2)C1=O	2	1	-2	3	3	1
COc1ccc(-c2csc(NC(=S)NC(=O)/C=C/c3ccco3)n2)cc1OC	14	3	52*	2	75*	3
CCOc1ccccc1N(C)C(=O)C1CCN(S(=O)(=O)c2cccc3nonc23)CC1	-3	-2	·	4	63*	5
O=c1c(Br)c(N2CCCC2)cnn1-c1ccccc1	-2	0	-3	3	-93	4
